Measured values from ChEMBL document CHEMBL1125346, “Guanidinophenyl-substituted enol lactones as selective, mechanism-based inhibitors of trypsin-like serine proteases” (J Med Chem, 1992).

Assays:
[1] = target: Plasminogen (Homo sapiens) (UniProt P00747); experiment: Time to reach maximum percent inhibition by the compound was determined against plasmin(625 nM); type: functional
Procedure, shortened: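 Plasmin plus excess lactone (10% final DMSO) was sampled over 2 h into Ts-Gly-Pro-Lys-pNA (157.4 μM) in 0.05 M phosphate, pH 7.8. The slope at 404 nm, relative to an enzyme-only control, gave residual activity. Minutes needed to reach maximal inhibition were reported.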

[2] = target: T1, Serine protease 1 (Bos taurus) (UniProt P00760); experiment: Acylation rate constant against trypsin
T1 sequence (whole entry): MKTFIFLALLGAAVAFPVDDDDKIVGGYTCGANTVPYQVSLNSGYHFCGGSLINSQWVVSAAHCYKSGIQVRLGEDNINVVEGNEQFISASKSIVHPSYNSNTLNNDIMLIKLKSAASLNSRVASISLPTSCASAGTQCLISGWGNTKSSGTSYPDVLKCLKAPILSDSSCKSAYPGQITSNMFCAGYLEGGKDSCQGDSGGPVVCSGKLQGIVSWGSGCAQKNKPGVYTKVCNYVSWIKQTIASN
Procedure, shortened: (§1)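 Competitive substrate assay: lactone (DMSO, final 10% v/v) and chromogenic substrate combined in buffer, enzyme added, absorbance followed to steady state. Turnover-corrected semilog plot gives kobs; I0 vs I0/kobs replot (eq 6) with separately determined Km yields Ki and ka. Where no burst was seen, Ki was estimated from Km(app) replots using 15-s initial velocities. Buffers and substrates as in incubation assay.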

[3] = target: Chymotrypsinogen A (Bos taurus) (UniProt P00766); experiment: Maximum percent inhibition by the compound was determined against Chymotrypsinogen (17 nM)
Procedure, shortened: (§2)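 Enzyme incubated with excess lactone added from DMSO stock (final 10% DMSO); aliquots over 2 h diluted into substrate: chymotrypsin Suc-AAPF-pNA 315 µM, pH 7.2, 410 nm; t-PA Spectrozyme t-PA 0.2 mM, Tris-imidazole pH 8.4, 405 nm; HNE MeO-Suc-AAPV-pNA 150 µM, pH 7.4, 410 nm; plasmin Ts-GPK-pNA 157.4 µM, pH 7.8, 404 nm; thrombin Ts-GPR-pNA 75 µM, pH 8.0, 408 nm; trypsin Z-VGR-pNA 155 µM, pH 7.2, 404 nm. Activity given relative to a no-lactone control. Some runs used a 10-min substrate-free delay after dilution. ∞ means no recovery over 2 h.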

[4] = Ratio of initial inhibitor concentration to initial Plasmin concentration
Procedure, shortened: (§3)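 Ratio I0/E0 of lactone to enzyme in the 2-h incubation assay; lactone added from DMSO stock to buffered enzyme (final 10% DMSO).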

[5] = target: Chymotrypsinogen A (Bos taurus) (UniProt P00766); experiment: Time to reach maximum percent inhibition by the compound was determined against alpha-chymotrypsin (17 nM); type: functional
Procedure, shortened: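 α-Chymotrypsin with excess lactone (DMSO, 10% final) was sampled over 2 h into Suc-Ala-Ala-Pro-Phe-pNA (315 μM) in 0.2 M phosphate, pH 7.2. Absorbance at 410 nm gave the remaining activity versus a control without lactone. Minutes to maximal inhibition were taken.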

[6] = target: T1, Serine protease 1 (Bos taurus); experiment: Maximum percent inhibition by the compound was determined against trypsin (14.6 nM); procedure, shortened: as §2
[7] = target: T2, Neutrophil elastase (Homo sapiens) (UniProt P08246); experiment: Time to reach maximum percent inhibition by the compound was determined against human neutrophil elastase HNE(66 nM); type: functional
T2 sequence (whole entry): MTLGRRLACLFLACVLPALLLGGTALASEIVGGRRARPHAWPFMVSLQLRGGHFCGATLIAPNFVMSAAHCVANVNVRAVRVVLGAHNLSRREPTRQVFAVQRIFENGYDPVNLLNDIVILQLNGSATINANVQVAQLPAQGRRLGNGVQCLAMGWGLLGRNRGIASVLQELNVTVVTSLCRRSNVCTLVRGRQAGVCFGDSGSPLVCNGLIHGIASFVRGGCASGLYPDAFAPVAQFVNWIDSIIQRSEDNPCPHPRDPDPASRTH
Procedure, shortened: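 HNE was incubated with excess lactone in 10% final DMSO. Aliquots drawn during 2 h went into MeO-Suc-Ala-Ala-Pro-Val-pNA (150 μM) in 0.1 M phosphate, 0.5 M NaCl, pH 7.4, read at 410 nm. Activity was set relative to a lactone-free control, and the time (min) to peak inhibition was noted.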

[8] = target: Tissue-type plasminogen activator (Homo sapiens) (UniProt P00750); experiment: Maximum percent inhibition persists was determined against Tissue plasminogen activator (19.4 nM); procedure, shortened: as §2
[9] = Ratio of initial inhibitor concentration to initial Chymotrypsinogen concentration; procedure, shortened: as §3
[10] = target: Tissue-type plasminogen activator (Homo sapiens) (UniProt P00750); experiment: Time for which maximum percent inhibition persists was determined against Tissue plasminogen activator (19.4 nM); type: functional; procedure, shortened: as §2
[11] = target: Plasminogen (Homo sapiens) (UniProt P00747); experiment: Time for which maximum percent inhibition persists was determined against plasmin(625 nM); * =no enzyme activity was recovered over 2 h; type: functional; procedure, shortened: as §2
[12] = target: T3, Urokinase-type plasminogen activator (Homo sapiens, UniProt P00749); experiment: Substrate binding constant against Urokinase
[13] = target: T3, Urokinase-type plasminogen activator
[14] = Ratio of initial inhibitor concentration to initial thrombin concentration; procedure, shortened: as §3
[15] = Ratio of initial inhibitor concentration to initial HNE concentration; procedure, shortened: as §3
[16] = target: Prothrombin (Homo sapiens) (UniProt P00734); experiment: Maximum percent inhibition by the compound was determined against thrombin (1.93 nM); procedure, shortened: as §2
[17] = target: Tissue-type plasminogen activator (Homo sapiens) (UniProt P00750); experiment: Time to reach maximum percent inhibition by the compound was determined against Tissue plasminogen activator (19.4 nM); type: functional
Procedure, shortened: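 Tissue plasminogen activator was exposed to excess lactone (10% final DMSO). Over 2 h, aliquots were diluted into Spectrozyme t-PA (0.2 mM) in Tris-imidazole, I 0.3, pH 8.4. Hydrolysis at 405 nm gave residual activity relative to an enzyme-only control. The time (min) to reach maximal percent inhibition was recorded.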

[18] = Ratio of initial inhibitor concentration to initial trypsin concentration; procedure, shortened: as §3
Serine protease 1 = target: T4, Serine protease 1 (Bos taurus, UniProt P00760); experiment: Decylation rate constant against trypsin
T4 sequence (P00760 whole entry): T1 sequence (whole entry)
Procedure, shortened: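 Trypsin incubated 30–45 min with excess lactone (same I0/E0 as incubation assay). Free inhibitor removed by two 1-h centrifugations at 0 °C. Activity recovery followed at room temperature against an inhibitor-free control carried through the same treatment; kd is the slope of ln remaining activity vs time. Substrate Z-Val-Gly-Arg-pNA 155 µM, 0.2 M phosphate pH 7.2, 404 nm.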

[19] = target: Plasminogen (Homo sapiens) (UniProt P00747); experiment: Maximum percent inhibition by the compound was determined against plasmin(625 nM); procedure, shortened: as §2
[20] = target: Chymotrypsinogen A (Bos taurus) (UniProt P00766); experiment: Time for which maximum percent inhibition persists was determined against alpha-chymotrypsin (17 nM); type: functional; procedure, shortened: as §2
[21] = Ratio of initial inhibitor concentration to initial urokinase concentration; procedure, shortened: as §3
[22] = target: Plasminogen (Homo sapiens) (UniProt P00747); experiment: Acylation rate constant against plasmin; procedure, shortened: as §1
[23] = Ratio of initial inhibitor concentration to initial t-PA concentration; procedure, shortened: as §3
[24] = target: T2, Neutrophil elastase (Homo sapiens); experiment: Maximum percent inhibition by the compound was determined against human neutrophil elastase HNE(66 nM); procedure, shortened: as §2
[25] = target: Plasminogen (Homo sapiens) (UniProt P00747); experiment: Second order rate constant against plasmin; procedure, shortened: as §1
[26] = target: Prothrombin (Homo sapiens) (UniProt P00734); experiment: Time to reach maximum percent inhibition by the compound was determined against thrombin (1.93 nM); type: functional
Procedure, shortened: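 Thrombin was incubated with excess lactone (DMSO, 10% final). Aliquots over 2 h were diluted into Ts-Gly-Pro-Arg-pNA (75 μM) in 0.05 M phosphate, 0.01 M EDTA, 10 g/L PEG 8000, 10 mg/L aprotinin, pH 8.0, and read at 408 nm against a no-lactone control. Time to maximal inhibition was recorded.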

[27] = target: T1, Serine protease 1 (Bos taurus); experiment: Second order rate constant against trypsin; procedure, shortened: as §1
[28] = target: Prothrombin (Homo sapiens) (UniProt P00734); experiment: Time for which maximum percent inhibition persists was determined against thrombin (1.93 nM); type: functional; procedure, shortened: as §2
[29] = target: Plasminogen (Homo sapiens) (UniProt P00747); experiment: Substrate binding constant against plasmin; procedure, shortened: as §1
[30] = target: T3, Urokinase-type plasminogen activator; remark: listed apart in the source
[31] = target: T2, Neutrophil elastase (Homo sapiens); experiment: Time for which maximum percent inhibition persists was determined against human neutrophil elastase HNE(66 nM); type: functional; procedure, shortened: as §2
[32] = target: T3, Urokinase-type plasminogen activator; remark: listed apart in the source

Chain of Plasminogen (Homo sapiens) (P00747 97-580 limits assumed): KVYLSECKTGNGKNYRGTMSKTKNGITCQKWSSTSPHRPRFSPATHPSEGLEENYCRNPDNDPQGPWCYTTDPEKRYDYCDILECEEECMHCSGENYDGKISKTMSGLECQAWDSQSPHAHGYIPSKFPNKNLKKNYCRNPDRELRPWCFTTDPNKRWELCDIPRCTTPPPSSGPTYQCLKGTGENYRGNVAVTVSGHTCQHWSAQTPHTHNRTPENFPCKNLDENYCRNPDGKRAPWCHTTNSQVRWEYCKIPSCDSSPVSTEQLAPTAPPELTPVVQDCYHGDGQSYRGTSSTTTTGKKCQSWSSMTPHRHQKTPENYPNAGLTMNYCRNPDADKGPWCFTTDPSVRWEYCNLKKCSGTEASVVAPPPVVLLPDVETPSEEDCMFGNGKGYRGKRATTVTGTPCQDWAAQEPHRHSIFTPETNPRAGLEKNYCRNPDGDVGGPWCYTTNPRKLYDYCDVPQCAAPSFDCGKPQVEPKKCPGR
Chain of Plasminogen (Homo sapiens) (P00747 581-810 limits assumed): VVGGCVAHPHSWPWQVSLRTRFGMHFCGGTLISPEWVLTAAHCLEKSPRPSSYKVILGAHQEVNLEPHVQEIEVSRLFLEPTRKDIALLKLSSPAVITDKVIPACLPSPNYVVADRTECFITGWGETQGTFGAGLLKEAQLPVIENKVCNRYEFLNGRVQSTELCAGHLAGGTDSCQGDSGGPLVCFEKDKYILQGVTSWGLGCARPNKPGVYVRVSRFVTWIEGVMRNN
Chain of Tissue-type plasminogen activator (Homo sapiens) (P00750 36-562 limits assumed): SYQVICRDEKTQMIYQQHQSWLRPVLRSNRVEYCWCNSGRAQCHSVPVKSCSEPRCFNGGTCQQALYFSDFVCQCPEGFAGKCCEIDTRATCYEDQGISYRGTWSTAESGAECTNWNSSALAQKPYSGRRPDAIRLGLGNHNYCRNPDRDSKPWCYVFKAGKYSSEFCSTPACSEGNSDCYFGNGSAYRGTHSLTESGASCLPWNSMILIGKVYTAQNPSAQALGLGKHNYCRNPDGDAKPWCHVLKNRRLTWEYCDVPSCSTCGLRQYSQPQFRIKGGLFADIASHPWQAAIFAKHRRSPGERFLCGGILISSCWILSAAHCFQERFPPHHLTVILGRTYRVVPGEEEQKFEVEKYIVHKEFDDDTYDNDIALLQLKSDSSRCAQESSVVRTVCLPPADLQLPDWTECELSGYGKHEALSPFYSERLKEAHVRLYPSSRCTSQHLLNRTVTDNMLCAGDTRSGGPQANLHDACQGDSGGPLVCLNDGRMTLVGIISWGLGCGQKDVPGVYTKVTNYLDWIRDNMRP

Question: For `N=C(N)Nc1ccc(C2CC(=O)O/C(=C/I)C2)cc1` (stereo not drawn), which TIME [1] is on record?
Answer: The TIME was 1 h.

Question: And the Ka [2]?
Answer: Its Ka is 0.54 min⁻¹.

Question: What about the inhibition [3] of the same molecule?
Answer: Its inhibition is 47%.

Question: What about the Ratio [4] of the same molecule?
Answer: Its Ratio is 16 Io/Eo.

Question: What about the TIME [5] of the same molecule?
Answer: The TIME was 0 h.

Question: What about the inhibition [6] of the same molecule?
Answer: The inhibition was 99%.

Question: What about the TIME [7] of the same molecule?
Answer: The TIME was 0.25 h.

Question: What about the inhibition [8] of the same molecule?
Answer: The inhibition was 22%.

Question: What about the Ratio [9] of the same molecule?
Answer: The Ratio was 118 Io/Eo.

Question: What about the TIME [10] of the same molecule?
Answer: The TIME was 0.25 h.

Question: And the TIME [11]?
Answer: The TIME was “No enzyme activity”.

Question: And the Ks [12]?
Answer: Its Ks is 7.83 µM.

Question: What about the Ka [13] of the same molecule?
Answer: The Ka was 2.61 min⁻¹.

Question: And the Ratio [14]?
Answer: The Ratio was 518 Io/Eo.

Question: And the Ratio [15]?
Answer: Its Ratio is 36 Io/Eo.

Question: What about the inhibition [16] of the same molecule?
Answer: The inhibition was 38%.

Question: What about the TIME [17] of the same molecule?
Answer: The TIME was 0 h.

Question: What about the Ratio [18] of the same molecule?
Answer: The Ratio was 86 Io/Eo.

Question: And the Kd (Serine protease 1)?
Answer: The Kd was 0.00033 s⁻¹.

Question: What about the inhibition [19] of the same molecule?
Answer: The inhibition was 97%.

Question: What about the TIME [20] of the same molecule?
Answer: Its TIME is 0.25 h.

Question: What about the Ratio [21] of the same molecule?
Answer: The Ratio was 50 Io/Eo.

Question: What about the Ka [22] of the same molecule?
Answer: The Ka was 11 min⁻¹.

Question: And the Ratio [23]?
Answer: The Ratio was 100 Io/Eo.

Question: And the inhibition [24]?
Answer: The inhibition was 67%.

Question: And the Rate [25]?
Answer: Its Rate is 0.9 ka/Ks.

Question: What about the TIME [26] of the same molecule?
Answer: Its TIME is 1.5 h.

Question: And the Rate [27]?
Answer: Its Rate is 0.13 ka/Ks.

Question: What about the TIME [28] of the same molecule?
Answer: The TIME was 0 h.

Question: And the Ks [29]?
Answer: Its Ks is 11 µM.

Question: And the Rate [30]?
Answer: The Rate was 0.33 ka/Ks.

Question: And the TIME [31]?
Answer: The TIME was 0.25 h.

Question: What about the Ks [32] of the same molecule?
Answer: Its Ks is 7.83 µM.
